As a reminder, the IC50 is the concentration that inhibits the measured activity by half. Higher therefore signals weaker potency in that assay. Usually inhibition in vivo stands for the drop in the measured response relative to a control, in per cent. Low readings indicate little suppression, high ones strong suppression.

The structures appear in SMILES notation. Activity calls are given as the source filed them. The rule behind the calls is not given here.

One test concerns the target T1, Endothelin-1 receptor (Homo sapiens, UniProt P25101).
T1 sequence (P25101 whole entry): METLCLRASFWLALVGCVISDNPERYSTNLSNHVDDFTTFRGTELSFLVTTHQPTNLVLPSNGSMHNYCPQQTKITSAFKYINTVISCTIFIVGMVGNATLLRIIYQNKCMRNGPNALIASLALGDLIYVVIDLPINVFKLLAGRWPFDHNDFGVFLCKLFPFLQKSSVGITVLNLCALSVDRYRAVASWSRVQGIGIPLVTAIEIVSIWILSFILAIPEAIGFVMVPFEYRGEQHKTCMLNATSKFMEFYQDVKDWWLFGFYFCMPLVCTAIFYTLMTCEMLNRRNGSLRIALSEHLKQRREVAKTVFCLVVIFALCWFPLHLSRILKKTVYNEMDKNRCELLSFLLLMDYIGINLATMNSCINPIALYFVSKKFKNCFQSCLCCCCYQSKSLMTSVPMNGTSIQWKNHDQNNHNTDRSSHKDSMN
As to the kind of experiment: Displacement of [125I]ET1 from human ETA receptor expressed in CHO cells. The test is classed as cell-based. The method, boiled down: (§1)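 Competitive binding against 125I-labeled ET-1 on CHO cells stably expressing human ETA or ETB receptor. Six concentrations, 1 µM to 10 pM, at least three measurements each. IC50 taken from the means.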
(In a radioligand displacement assay an active substance lowers the binding of a labelled ligand.)

The target of test [1] is T2, Endothelin receptor type B (Homo sapiens, UniProt P24530).
T2 sequence (P24530 whole entry): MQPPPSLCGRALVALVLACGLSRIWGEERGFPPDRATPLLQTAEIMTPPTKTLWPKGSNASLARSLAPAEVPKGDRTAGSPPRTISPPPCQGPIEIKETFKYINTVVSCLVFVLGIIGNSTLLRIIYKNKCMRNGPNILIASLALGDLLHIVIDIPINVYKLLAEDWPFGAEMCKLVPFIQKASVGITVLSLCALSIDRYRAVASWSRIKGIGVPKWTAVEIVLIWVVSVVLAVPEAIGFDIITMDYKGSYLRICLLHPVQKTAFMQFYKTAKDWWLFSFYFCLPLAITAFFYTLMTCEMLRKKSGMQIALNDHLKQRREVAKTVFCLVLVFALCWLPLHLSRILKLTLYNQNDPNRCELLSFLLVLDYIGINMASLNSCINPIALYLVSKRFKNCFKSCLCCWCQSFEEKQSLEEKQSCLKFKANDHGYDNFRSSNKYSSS
As to the kind of experiment: Displacement of [125I]ET1 from human ETB receptor expressed in CHO cells. The test is classed as cell-based. The method, boiled down: as §1

A further test is filed under the species Homo sapiens. As to the kind of experiment: Selectivity for human ETA receptor over human ETB receptor.
The subject of test [2] is PC-3. The test is described as follows: Inhibition of tumor growth in human PC3 cells xenografted mouse at 2 mg/kg after 31 days. Conditions: PC-3, 744 h. The test is classed as functional. The method, boiled down: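 PC-3 prostate cancer xenograft. Dosing at 2 mg/kg […]. Tumor volume growth inhibition read at day 31 against vehicle control. Significance by one-way ANOVA with Dunnett's test to vehicle.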
On the technique in general: A xenograft is tissue or cells of one species grown in another, often human tumour cells in immunodeficient mice.

In test [3] the test system is PC-3. The test is described as follows: Inhibition of tumor growth in PC3 cells xenografted mouse at 0.25 mg/kg administered once weekly for 31 days. Conditions: Homo sapiens. On the set-up: dose 0.25 mg/kg. The test is classed as functional, organism-based. An outline of the steps: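 PC-3 prostate cancer xenograft. Dosing at 0.25 mg/kg once weekly. Tumor volume tracked to day 31 against vehicle control. Significance by one-way ANOVA with Dunnett's multiple comparison test to vehicle.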

As for `CC(=O)CC(=O)CCc1ccc(NC(=O)CCOCCOCCOCCOCCOc2ccc(CC(=O)N(C)Cc3cc(-c4ncco4)ccc3-c3ccccc3S(=O)(=O)Nc3ccno3)cc2)cc1`, the IC50 came out at 4.6 nM at Endothelin-1 receptor and 1910 nM in test [1]. The Ratio IC50 in the test listed under Homo sapiens is 420.

Consider `CC(=O)CC(=O)CCc1ccc(NC(=O)CCOCCOCCOCCOCCOc2ccc(CCC(=O)N(C)Cc3cc(-c4ncco4)ccc3-c3ccccc3S(=O)(=O)Nc3ccno3)cc2)cc1`, for which the IC50 on Endothelin-1 receptor is 21.6 nM; in test [1], 4920 nM. Further, the Ratio IC50 in the test listed under Homo sapiens is 228.

On to `CC(=O)CC(=O)CCc1ccc(NC(=O)CCOCCOCCOCCOCCOCCOCCOCCC(=O)N(C)Cc2cc(-c3ncco3)ccc2-c2ccccc2S(=O)(=O)Nc2ccno2)cc1`, for which the IC50 was found to be 8 nM on Endothelin-1 receptor and 4690 nM in test [1]. Besides, the Ratio IC50 in the test filed under Homo sapiens amounted to 564.

On to `CN(Cc1cc(-c2ncco2)ccc1-c1ccccc1S(=O)(=O)Nc1ccno1)C(=O)CC(C)(C)C`, for which the IC50 on Endothelin-1 receptor amounted to 1 nM; in test [1], 6000 nM. Further, at 2 mg/kg the inhibition in vivo in the test on PC-3 [2] was 50%. Further, in the test listed under Homo sapiens, the Ratio IC50 stood at 8980.

Turning to `CC(=O)CC(=O)CCc1ccc(NC(=O)CCOCCOCCOCCOc2ccc(-c3ccccc3S(=O)(=O)Nc3ccno3)c(CN(C)C(=O)CC(C)(C)C)c2)cc1`, the values for the IC50 (at Endothelin-1 receptor; in test [1]) were 44.9 nM and greater than 10000 nM, respectively.

With `CC(=O)CC(=O)CCc1ccc(NC(=O)CCOCCOCCOCCOCC(=O)N(C)Cc2cc(-c3ncco3)ccc2-c2ccccc2S(=O)(=O)Nc2ccno2)cc1`, the result in the test with PC-3 [3] was inactive. The IC50 turned out to be 1.6 nM at Endothelin-1 receptor and 1110 nM in test [1]. Moreover, the Ratio IC50 in the test listed under Homo sapiens came to 1120.

For the compound `CC(=O)CC(=O)CCc1ccc(NC(=O)CCOCCOCCOCCOCCOCCOCCOCCOCCOCCOCCOCCNC(=O)CCCC(=O)N(C)Cc2cc(-c3ncco3)ccc2-c2ccccc2S(=O)(=O)Nc2ccno2)cc1`, the IC50 at Endothelin-1 receptor turned out to be 7.7 nM; in test [1] it was 4510 nM. The Ratio IC50 in the test filed under Homo sapiens came to 564.
